Measured values: ChEMBL document CHEMBL1145402, “Discovery of potent and muscle selective androgen receptor modulators through scaffold modifications” (J Med Chem, 2007)

Key:
[1] = biological target: T1, Androgen receptor (Homo sapiens, UniProt P10275); assay: Agonist activity at androgen receptor expressed in C2C12 mouse cells by luciferase reporter transactivation assay; assay type: functional, cell-based
T1 sequence (P10275 whole entry): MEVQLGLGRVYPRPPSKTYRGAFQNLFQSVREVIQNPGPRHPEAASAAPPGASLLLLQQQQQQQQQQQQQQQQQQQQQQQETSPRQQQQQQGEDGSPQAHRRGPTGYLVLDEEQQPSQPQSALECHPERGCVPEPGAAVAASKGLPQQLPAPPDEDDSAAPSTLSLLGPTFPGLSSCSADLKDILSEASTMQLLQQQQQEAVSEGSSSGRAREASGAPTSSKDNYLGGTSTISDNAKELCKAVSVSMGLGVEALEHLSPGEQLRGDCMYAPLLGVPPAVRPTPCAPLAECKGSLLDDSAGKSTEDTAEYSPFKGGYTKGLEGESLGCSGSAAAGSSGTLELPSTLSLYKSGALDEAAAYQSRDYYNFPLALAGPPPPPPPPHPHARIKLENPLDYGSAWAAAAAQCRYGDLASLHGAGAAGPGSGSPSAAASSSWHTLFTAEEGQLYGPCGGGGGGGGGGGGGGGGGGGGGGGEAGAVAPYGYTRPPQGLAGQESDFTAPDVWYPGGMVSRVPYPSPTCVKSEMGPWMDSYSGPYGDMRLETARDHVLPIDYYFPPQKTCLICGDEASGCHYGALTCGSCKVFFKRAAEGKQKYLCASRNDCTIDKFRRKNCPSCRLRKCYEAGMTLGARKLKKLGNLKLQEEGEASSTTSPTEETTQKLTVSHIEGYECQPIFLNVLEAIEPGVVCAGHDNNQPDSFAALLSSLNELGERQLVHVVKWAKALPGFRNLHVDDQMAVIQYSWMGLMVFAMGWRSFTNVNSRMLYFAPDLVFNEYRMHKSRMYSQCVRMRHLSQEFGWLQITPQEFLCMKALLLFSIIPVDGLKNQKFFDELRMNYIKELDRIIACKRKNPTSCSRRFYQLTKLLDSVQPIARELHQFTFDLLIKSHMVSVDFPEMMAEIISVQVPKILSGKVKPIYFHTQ

[2] = biological target: T1, Androgen receptor; assay: Displacement of [3H]DHT from androgen receptor expressed in MDA-MB-453 cells; assay type: cell-based
[3] = test system: Rattus norvegicus; assay: Stimulation of levator ani muscle weight in Sprague-Dawley rat at 1 mg/kg, po after 14 days; assay type: functional
In short: (§1)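 Mature male rats were castrated two weeks before treatment. Compound was given […] once daily for two weeks, then levator ani muscle and ventral prostate were weighed. Weights are expressed as percent of a sham-operated, vehicle-treated intact control group, ±SEM.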

[4] = test system: Rattus norvegicus; assay: Stimulation of ventral prostate tissue weight in Sprague-Dawley rat at 1 mg/kg, po after 14 days; assay type: functional, Prostate gland; in short: as §1
[5] = test system: Rattus norvegicus; assay: Stimulation of levator ani muscle weight in Sprague-Dawley rat at 0.3 mg/kg, sc after 14 days; assay type: functional; conditions: route subcutaneous
In short: (§2)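 Mature male rats were castrated two weeks before dosing. Testosterone propionate was given subcutaneously for two weeks, then levator ani muscle and ventral prostate were weighed. Weights are expressed as percent of a sham-operated, vehicle-treated intact control group, ±SEM.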

[6] = test system: Rattus norvegicus; assay: Stimulation of ventral prostate tissue weight in Sprague-Dawley rat at 0.3 mg/kg, sc after 14 days; assay type: functional, Prostate gland; conditions: route subcutaneous; in short: as §2

| SMILES | EC50 [1] [nM] | Ki [2] [nM] | also measured |
| --- | --- | --- | --- |
| CC[C@@H]1[C@@H]2[C@@H](O)CCN2C(=O)N1c1ccc(C#N)c(Cl)c1C | 7.1 | 1.6 | – |
| Cc1c(N2C(=O)N3CC[C@H](O)[C@H]3[C@@H]2C(F)(F)F)ccc(C#N)c1Cl | 2.5 | 0.9 | – |
| Cc1c(N2C[C@@H]3[C@H](O)CC[C@@H]3C2=O)ccc(C#N)c1Cl | 20 | – | Activity [3]: 45%; Activity [4]: 6% |
| Cc1c(N2C(=O)N3CC[C@H](O)[C@H]3[C@H]2C(F)(F)F)ccc(C#N)c1Cl | 48 | 1.9 | – |
| CC[C@@H]1[C@@H]2[C@H](O)CCN2C(=O)N1c1ccc(C#N)c(Cl)c1C | 7.4 | 2.3 | – |
| Cc1c(N2C(=O)N3CC[C@@H](O)[C@H]3[C@H]2C(C)C)ccc(C#N)c1Cl | 108 | 23 | – |
| CC1=C(c2ccc(C#N)c(Cl)c2C)C(=O)N2CC[C@H](O)[C@@H]12 | 2 | – | – |
| CCC(=O)O[C@H]1CC[C@H]2[C@@H]3CCC4=CC(=O)CC[C@]4(C)[C@H]3CC[C@]12C [TESTOSTERONE PROPIONATE] | – | – | Activity [5]: 70%; Activity [6]: 68% |
